Screening data (PubChem BioAssay)
Most compounds without a hit are left out; they make up all but 2.2% or so of the library.
FGF22 binding: FGF22 (human) thermal shift binding. AID 651658. 1.5% of 340,000 active. recombinant FGF22 thermal shift, SYPRO orange fluorescence; percent of sucrose octasulfate shift, DMSO zero. activity (Tm shift, normalised), % at 9.99 µM;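 active = mean Tm shift, scaled 0 neutral to 100 positive control, at about 1.3% or above, every replicate too, limit read from the data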
Target sequence (Q9HCT0 whole entry, looked up): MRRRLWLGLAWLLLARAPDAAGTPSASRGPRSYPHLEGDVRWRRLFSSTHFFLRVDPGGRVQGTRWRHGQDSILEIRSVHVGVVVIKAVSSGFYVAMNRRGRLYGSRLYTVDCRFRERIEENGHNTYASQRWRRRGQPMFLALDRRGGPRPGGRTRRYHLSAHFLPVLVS
dFosB activator: mouse delta FosB homodimer activation; P13346; purified delta FosB, TAMRA-CDK5 oligo fluorescence polarization; percent of positive-control signal above neutral wells; activation, % at 25 µM; 0.99% of 340,000 active; AID 493131;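 active = mean activation above about 17%, with every replicate also reaching it, limit read from the data, passing the limit was not always enough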
S100A4 inh HTS: S100A4-myosin IIA interaction inhibition; S100A4/TAMRA-MyoIIA peptide fluorescence polarization; inhibition, % at 10.7 µM; 0.14% of 360,000 active; P26447;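 active = mean inhibition of at least 70% across replicates, with every replicate also reaching that level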
Target sequence (P26447 whole entry, looked up): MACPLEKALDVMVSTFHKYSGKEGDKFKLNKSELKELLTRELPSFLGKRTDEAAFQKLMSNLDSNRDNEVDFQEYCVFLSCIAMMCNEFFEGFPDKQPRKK
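Test system – S100A4 monomer (human) · Compound – single-point compound testing · Schedule – 5 min incubation before reading · Probe or stimulus – TAMRA-labelled myosin IIA heavy-chain peptide probe, 5 nM · Benchmarks – neutral control DMSO, positive control TFP · Medium – Calcium-containing HEPES buffer, pH 7.2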
CFTR F508del cor: CFTR F508del correction in bronchial cells; activity (quench increase), % at 7.58 µM; 0.36% of 350,000 active; CFBE cells, YFP halide quenching; stimulated with forskolin plus potentiator P3; % fluorescence drop versus neutral controls;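 active = mean added fluorescence quench of at least 8% versus neutral control, with both replicates also reaching 8%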;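 note: cells transiently co-express mutant CFTR-F508del with the halide-sensitive YFP; corrector assay measuring rescue of mutant channel to the surface after 24 h compound exposure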
* marks the source's active call; other numbers are inactive results.

Screening Cc1ccc(C)c(NC(=O)C2CCCN(S(=O)(=O)c3c(C)noc3/C=C/N(C)C)C2)c1 (configuration not stated) returned FGF22 binding 0, dFosB activator -4, S100A4 inh HTS 122* and CFTR F508del cor -2.
For C[C@H](NC(=O)C[C@@H]1CC[C@@H](NC(=O)C2CCC2)[C@@H](CO)O1)c1ccccc1 the results were FGF22 binding 0, S100A4 inh HTS 7 and CFTR F508del cor 4.
Screening Cc1nc2ccc3nc(NC(=O)c4ccc5c(c4)OCCO5)sc3c2s1 returned dFosB activator 173*.
`CC(=O)c1ccc(OCc2cccc(C(F)(F)F)c2)cc1O` gave FGF22 binding 43*, dFosB activator 4, S100A4 inh HTS 0 and CFTR F508del cor 0.
`Cc1ccc(NC(=O)c2nnn(CC(=O)Nc3ccccc3)c2N)cc1C` gave dFosB activator 0.
For O=C(Nc1nnc(Cc2ccc(Cl)cc2)s1)C1CCCO1 (configuration not stated) the results were FGF22 binding 43*, dFosB activator -10, S100A4 inh HTS 2 and CFTR F508del cor -1.
CCN(C(=O)CSc1nc2ccccc2c(=O)n1-c1ccccc1F)C1CCS(=O)(=O)C1 (configuration not stated) was read as FGF22 binding 0, dFosB activator 4, S100A4 inh HTS -2 and CFTR F508del cor 11*.
COc1cccc(C(=O)Nc2ccc3c(c2)C(=O)N(C)[C@H]2CC[C@H](CC(=O)NCC(F)(F)F)O[C@H]2CO3)c1 was read as FGF22 binding 0, S100A4 inh HTS 1 and CFTR F508del cor 1.
Screening O=C(NC(=S)Nc1ccc(Cc2ccncc2)cc1)c1ccccc1F returned FGF22 binding 44*, dFosB activator -10, S100A4 inh HTS -3 and CFTR F508del cor 1.
CO[C@@H]1CN(C)C(=O)c2cc(NC(=O)NC(C)C)ccc2OC[C@@H](C)NC[C@@H]1C was read as CFTR F508del cor 3.
`Cc1cc(OCC(=O)NCc2cccnc2)c2c(C)cc(=O)oc2c1` gave FGF22 binding 0, dFosB activator -6, S100A4 inh HTS 19 and CFTR F508del cor 1.
Cc1cc(NC(=O)Cn2ccsc2=N)c([N+](=O)[O-])cc1C was read as FGF22 binding 43*, dFosB activator 8, S100A4 inh HTS -1 and CFTR F508del cor -3.
For OCCNC(=S)Nc1cc(Cl)cc(Cl)c1 the results were FGF22 binding 0, dFosB activator -3, S100A4 inh HTS -3 and CFTR F508del cor -1.
For COc1ccc2c3c([nH]c2c1)[C@H](CO)N(CC1CC1)CC31CCN(C(=O)c2ccc(F)cc2)CC1 the results were FGF22 binding 0, S100A4 inh HTS -4 and CFTR F508del cor 4.
CCCC(=O)Nc1ccc2c(c1)C(=O)N(C)C[C@@H](OC)[C@H](C)CN(CCC(F)(F)F)[C@@H](C)CO2 was read as CFTR F508del cor 2.
Cc1noc(C)c1NC(=O)N(C)C[C@H]1Oc2c(NC(=O)CCCCCC(=O)Nc3ccccc3N)cccc2C(=O)N([C@@H](C)CO)C[C@H]1C was read as FGF22 binding 0, S100A4 inh HTS 76* and CFTR F508del cor 0.
`CN1CCN(c2ccc(NC(=S)NC(=O)c3cccc4c(Cl)cccc34)cc2)CC1` gave FGF22 binding 0, dFosB activator 49*, S100A4 inh HTS 7 and CFTR F508del cor 4.
Screening CNC(=O)c1nnsc1S(=O)(=O)c1ccc(Cl)cc1 returned FGF22 binding 43*, dFosB activator -1, S100A4 inh HTS 0 and CFTR F508del cor -6.
`C[C@@H]1CN([C@H](C)CO)C(=O)c2cc(C#CC3CC3)cnc2O[C@H]1CN(C)C(=O)c1ccncc1` gave CFTR F508del cor 2.
Screening C[C@@H]1CN([C@H](C)CO)C(=O)c2cc(-c3ccc(F)cc3)cnc2O[C@H]1CN(C)Cc1cncnc1 returned FGF22 binding 0, S100A4 inh HTS 107* and CFTR F508del cor 3.
Screening CN(Cc1nc(-c2cnccn2)no1)C1CC(C)(C)NC(C)(C)C1 returned FGF22 binding 43*, dFosB activator -4, S100A4 inh HTS 1 and CFTR F508del cor -1.
`Cc1ccc(C(=O)Nc2ccc(N3CCCC3)cc2)c(C)c1` gave dFosB activator 49*, S100A4 inh HTS -7 and CFTR F508del cor 0.
`C[C@H](O)C#Cc1cnc2c(c1)C(=O)N([C@@H](C)CO)C[C@@H](C)[C@@H](CN(C)CC1CCOCC1)O2` gave FGF22 binding 0, S100A4 inh HTS 6 and CFTR F508del cor -2.
For Cc1cccc(NC(=O)c2ccc(S(=O)(=O)NCc3cccnc3)cc2)c1C the results were FGF22 binding 0, dFosB activator -8, S100A4 inh HTS -13 and CFTR F508del cor 1.
O=c1cnnc(N/N=C/c2c[nH]c3ccccc23)[nH]1 was read as FGF22 binding 43*, dFosB activator -5, S100A4 inh HTS 0 and CFTR F508del cor 1.
`CC(C)c1ccccc1NC(=S)NC(C)c1ccccc1` (configuration not stated) gave FGF22 binding 44*, dFosB activator -6, S100A4 inh HTS -6 and CFTR F508del cor 1.
For COc1ccc(/[N+]([O-])=C/c2ccoc2)cc1 the results were FGF22 binding 45*, dFosB activator -2, S100A4 inh HTS 1 and CFTR F508del cor -4.
`Cc1noc(C)c1NC(=O)N(C)C[C@@H]1Oc2cc(C#CCC3CCCC3)ccc2S(=O)(=O)N([C@H](C)CO)C[C@@H]1C` gave FGF22 binding -1, S100A4 inh HTS 9 and CFTR F508del cor 1.
For CCC(=O)N1[C@@H]2c3ccc(-c4ccccc4)c(=O)n3C[C@H]1[C@H](CO)[C@H]2C(=O)N1CCc2ccccc2C1 the results were FGF22 binding 0, S100A4 inh HTS -4 and CFTR F508del cor 1.
Screening Cc1noc(C)c1NC(=O)Nc1cccc2c1O[C@@H](CN(C)S(=O)(=O)c1ccc(F)cc1)[C@@H](C)CN([C@@H](C)CO)C2=O returned FGF22 binding 0, S100A4 inh HTS -2 and CFTR F508del cor 1.
`Cc1nnc(SCC(=O)NC(=O)Nc2ccc3c(c2)OCCO3)s1` gave FGF22 binding 43*, dFosB activator -4, S100A4 inh HTS -1 and CFTR F508del cor 0.
`C[C@@H]1CN([C@@H](C)CO)S(=O)(=O)c2ccc(C3=CCCCC3)cc2O[C@@H]1CN(C)Cc1cncnc1` gave FGF22 binding 0, S100A4 inh HTS -4 and CFTR F508del cor 3.
